21 compounds from ChEMBL document CHEMBL1151862, “Quaternary ammonium N,N-dichloroamines as topical, antimicrobial agents” (Bioorg Med Chem Lett, 2009) can be followed below.

One data set deals with Candida albicans. Kind of data set: Antifungal activity against Candida albicans ATCC 10231 after 1 hr by CLSI M26-A based method at room temperature. Type of data set: functional. To be noted: ATCC 10231, 1 h. The method, boiled down: (§1)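 Minimum bactericidal (bacteria) or fungicidal (C. albicans) concentration was determined by a modified CLSI M26-A method. Isotonic saline at pH 4 replaced Mueller–Hinton broth because chlorine reacts with broth components. Exposure was shortened from 16–20 h at 35 °C to 1 h at room temperature.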

Another data set concerns Escherichia coli. In words: Antibacterial activity against Escherichia coli ATCC 25922 after 1 hr by CLSI M26-A based method at room temperature. It is filed as functional. To be noted: ATCC 25922, 1 h. The method, boiled down: as §1
A short description of data set [1]: Stability in 0.6% borate buffer assessed as half life at pH 7. Type of data set: physicochemical. Put shortly: (§2)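 Aqueous half-life is reported in days. Media were saline at pH 4, phosphate at pH 7, and, for some analogs, 0.6% borate buffer at pH 7. Biological testing was limited to analogs with aqueous stability above 24 h at 40 °C.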
Data set [2] in a line: Stability in saline solution assessed as half life at pH 4. It is filed as physicochemical. The method, boiled down: as §2
In another data set the test system is Staphylococcus aureus. Kind of data set: Antibacterial activity against Staphylococcus aureus ATCC 29213 after 1 hr by CLSI M26-A based method at room temperature. Type of data set: functional. To be noted: ATCC 29213, 1 h. Put shortly:
as §1

Data set [3] can be described thus: Stability in phosphate buffer assessed as half life at pH 7. It is filed as physicochemical. Put shortly:
as §2

Data set [4] is described as follows: Stability in water assessed as half life at pH 4 at 40 degC. Type of data set: physicochemical.

Structures are written as SMILES. In brackets after ≈: the same amount, converted by molar mass.

The compound `CC(C)(CC(=O)NCCS(=O)(=O)O)N(Cl)Cl` showed an MFC with Candida albicans of 64 µg/mL (≈ 218 µM). Also, the minimal bactericidal concentration (MBC) with Escherichia coli is 2 µg/mL (≈ 6.82 µM); in the data set with Staphylococcus aureus, 8 µg/mL (≈ 27.3 µM). The results for the half-life in data set [1] and in data set [2] were 36 days and 33 days, respectively.

Consider `C[n+]1ccc(CCC(C)(C)N(Cl)Cl)cc1.[Cl-]`, for which the MFC with Candida albicans was found to be 1020 µg/mL. Also, the minimal bactericidal concentration (MBC) in the data set with Escherichia coli came to 2 µg/mL; against Staphylococcus aureus it was 8 µg/mL. Also, the half-life in data set [1] is 20 days; in data set [2] it was > 60 days.

For the compound `CC(C)(CC(=O)OCC[N+]1(C)CCCCC1)N(Cl)Cl.[Cl-]`, the MBC was determined as 2 µg/mL with Escherichia coli and 4 µg/mL in the data set with Staphylococcus aureus. Further, the half-life in data set [2] was > 72 days; in data set [3] it was 7 days.

Take `CN(CC[N+](C)(C)C)C(=O)CC(C)(C)N(Cl)Cl.[Cl-]`: the MFC with Candida albicans worked out at 32 µg/mL. The MBC in the data set with Escherichia coli is 2 µg/mL; against Staphylococcus aureus, 16 µg/mL. For the same compound, the half-life is 4 days in data set [2] and 6 days in data set [3].

For `CC(C)(C[N+](C)(C)CCS(=O)(=O)O)N(Cl)Cl.[Cl-]`, the minimum fungicidal concentration (MFC) against Candida albicans came out at 128 µg/mL. Further, the figures for the minimal bactericidal concentration (MBC) with Escherichia coli and in the data set on Staphylococcus aureus were 16 µg/mL and 64 µg/mL, respectively. In addition, the half-life in data set [2] was > 180 days; in data set [3], 19 days.

With `CN(CCS(=O)(=O)O)C(=O)CC(C)(C)N(Cl)Cl`, the MFC against Candida albicans amounted to 32 µg/mL (≈ 104 µM). In addition, the minimal bactericidal concentration (MBC) in the data set with Escherichia coli came out at 1 µg/mL (≈ 3.26 µM); in the data set with Staphylococcus aureus, 2 µg/mL (≈ 6.51 µM). In addition, the half-life in data set [2] and in data set [3] was 1 days each time.

The compound `CC(C)(Cc1ncnn1CCS(=O)(=O)O)N(Cl)Cl` yielded a minimum fungicidal concentration (MFC) in the data set with Candida albicans of 64 µg/mL (≈ 202 µM). The figures for the MBC in the data set on Escherichia coli and in the data set with Staphylococcus aureus were 2 µg/mL (≈ 6.31 µM) and 4 µg/mL (≈ 12.6 µM), respectively. Moreover, the half-life in data set [2] was 21 days; in data set [3], 23 days.

`Cc1nn(C)c(CC(C)(C)N(Cl)Cl)[n+]1C.[Cl-]`: the minimal fungicidal concentration (MFC) with Candida albicans was 32 µg/mL. Moreover, the MBC is 4 µg/mL in the data set on Escherichia coli and 8 µg/mL with Staphylococcus aureus. For the same compound, the half-life was 61 days in data set [2] and 4 days in data set [3].

Consider `C[S+](C)CC(C)(C)N(Cl)Cl.[Cl-]`, for which the minimum fungicidal concentration (MFC) in the data set with Candida albicans amounted to 128 µg/mL. Also, the minimum bactericidal concentration (MBC) in the data set on Escherichia coli is 4 µg/mL; in the data set on Staphylococcus aureus, 8 µg/mL. The half-life was > 67 days in data set [2] and 1 days in data set [3].

In the case of `CC(C)(c1cn(CCS(=O)(=O)O)nn1)N(Cl)Cl`, the MFC against Candida albicans is 32 µg/mL (≈ 106 µM). Besides, the minimum bactericidal concentration (MBC) in the data set on Escherichia coli amounted to 4 µg/mL (≈ 13.2 µM); with Staphylococcus aureus it was 8 µg/mL (≈ 26.4 µM). In addition, the half-life was 10 days in data set [2] and 5 days in data set [3].

Take `CC(C)(C[N+](C)(C)C)N(Cl)Cl.[Cl-]`: the MFC in the data set with Candida albicans was 128 µg/mL. Besides, the results for the MBC against Escherichia coli and in the data set with Staphylococcus aureus were 8 µg/mL and 16 µg/mL, respectively. For the same compound, the values for the half-life in data set [2] and in data set [3] were > 325 days and > 396 days, respectively.

In the data set with Candida albicans, `CC(C)(CS(=O)(=O)[O-])N(Cl)Cl.[Na+]` registered a minimum fungicidal concentration (MFC) of 32 µg/mL. Moreover, the minimum bactericidal concentration (MBC) in the data set on Escherichia coli and in the data set with Staphylococcus aureus was 2 µg/mL each time. For the same compound, the half-life in data set [2] is > 730 days; in data set [3], > 300 days.

Turning to `Cn1nc[n+](C)c1CC(C)(C)N(Cl)Cl.[Cl-]`, in the data set on Candida albicans, the minimum fungicidal concentration (MFC) is 16 µg/mL. Moreover, the MBC in the data set on Escherichia coli is 2 µg/mL; in the data set with Staphylococcus aureus, 4 µg/mL. Besides, the half-life in data set [2] was 67 days; in data set [3] it was 5 days.

On to `CC(C)(COCCCS(=O)(=O)O)N(Cl)Cl`, for which the half-life in data set [4] is 0.104 days.

Regarding `CC(C)(Cc1nc(CS(=O)(=O)O)no1)N(Cl)Cl`, in the data set on Candida albicans, the MFC amounted to 16 µg/mL (≈ 52.6 µM). Also, the MBC is 4 µg/mL (≈ 13.2 µM) against Escherichia coli and 2 µg/mL (≈ 6.58 µM) against Staphylococcus aureus. Also, the figures for the half-life in data set [2] and in data set [3] were 106 days and 17 days, respectively.

For the compound `CC(C)(CC(=O)OCCS(=O)(=O)O)N(Cl)Cl`, the half-life in data set [4] is > 95 days.

Compound `Cc1nc(CC(C)(C)N(Cl)Cl)n(CCS(=O)(=O)O)n1` had an MFC in the data set with Candida albicans of 64 µg/mL (≈ 193 µM). For the same compound, the minimum bactericidal concentration (MBC) against Escherichia coli and with Staphylococcus aureus was 4 µg/mL (≈ 12.1 µM) each time. The half-life in data set [2] is 46 days; in data set [3], 50 days.

In the case of `CC(C)(CNC(=O)CCS(=O)(=O)O)N(Cl)Cl`, in data set [4], the half-life is 0.5 days.

`CC(C)(C[N+]1(C)CCCCC1)N(Cl)Cl.[Cl-]` registered an MFC in the data set on Candida albicans of 64 µg/mL. For the same compound, the MBC in the data set on Escherichia coli is 8 µg/mL; against Staphylococcus aureus, 16 µg/mL. Moreover, the half-life in data set [2] is > 122 days; in data set [3], 100 days.

Consider `CC(=O)N1CC[N+](C)(CC(C)(C)N(Cl)Cl)CC1.[Cl-]`, for which the MFC against Candida albicans is > 1020 µg/mL. Further, the minimum bactericidal concentration (MBC) in the data set on Escherichia coli came to 16 µg/mL; with Staphylococcus aureus, 64 µg/mL. Besides, the values for the half-life in data set [1] and in data set [2] were 6 days and 37 days, respectively.

In the case of `CC(C)(C[N+]1(C)CCOCC1)N(Cl)Cl.[Cl-]`, the half-life in data set [2] and in data set [3] was < 1 days throughout.

As a reminder, the MFC is the lowest tested concentration that kills the fungus rather than only halting it. By MBC is commonly meant the lowest tested concentration that kills the bacteria rather than only halting them. As usually defined, the half-life is the time in which the quantity being followed falls by half.
